From ChEMBL document CHEMBL1255404, “Spread of OXA-48-encoding plasmid in Turkey and beyond” (2010)

Experiments:
Format in all cases: functional
Escherichia coli [1] = test: Antimicrobial activity against Escherichia coli isolate J53 harboring pBb containing beta-lactamase OXA-48 located within transposon Tn1999.2 by Etest method in presence of beta-lactamase inhibitor clavulanic acid
Method in brief: (§1)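 β-Lactam MICs read with Etest strips. Strains are E. coli J53 recipient and J53 transconjugants carrying OXA-48-positive plasmids recovered from clinical enterobacterial isolates.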

Klebsiella pneumoniae [2] = test: Antimicrobial activity against Klebsiella pneumoniae isolate Kp6A expressing beta-lactamase OXA-48 and TEM-150 by Etest method in presence of beta-lactamase inhibitor clavulanic acid
Method in brief: (§2)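 MICs of β-lactams read from Etest strips. The test organisms are carbapenem-resistant, OXA-48-positive clinical Enterobacteriaceae isolates recovered from Turkey, Lebanon, Egypt, France and Belgium.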

Klebsiella pneumoniae [3] = test: Antimicrobial activity against Klebsiella pneumoniae isolate Kp7A expressing beta-lactamase OXA-48 by Etest method in presence of beta-lactamase inhibitor clavulanic acid; method in brief: as §2
Klebsiella pneumoniae [4] = test: Antimicrobial activity against Klebsiella pneumoniae isolate KpBIC expressing beta-lactamase OXA-48 by Etest method in presence of beta-lactamase inhibitor clavulanic acid; method in brief: as §2
Escherichia coli [5] = test: Antimicrobial activity against Escherichia coli isolate TOP10 harboring pBIC containing beta-lactamase OXA-48 located within transposon Tn1999.2 by Etest method in presence of beta-lactamase inhibitor clavulanic acid
Method in brief: (§3)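 β-Lactam MICs read with Etest strips. Strains are E. coli TOP10 host and TOP10 transformants made with plasmid DNA extract when conjugation failed. Transformants were selected on LB agar with ticarcillin 50 μg/ml.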

Klebsiella pneumoniae [6] = test: Antimicrobial activity against Klebsiella pneumoniae isolate KpE expressing beta-lactamase OXA-48 and CTX-M-15 by Etest method in presence of beta-lactamase inhibitor clavulanic acid; method in brief: as §2
Escherichia coli [7] = test: Antimicrobial activity against Escherichia coli isolate J53 harboring pE containing beta-lactamase OXA-48 located within transposon Tn1999.2 by Etest method in presence of beta-lactamase inhibitor clavulanic acid; method in brief: as §1
Klebsiella pneumoniae [8] = test: Antimicrobial activity against Klebsiella pneumoniae isolate KpBEL expressing beta-lactamase OXA-48 by Etest method in presence of beta-lactamase inhibitor clavulanic acid; method in brief: as §2
Escherichia coli [9] = test: Antimicrobial activity against Escherichia coli isolate J53 harboring pL containing beta-lactamase OXA-48 located within transposon Tn1999.2 by Etest method in presence of beta-lactamase inhibitor clavulanic acid; method in brief: as §1
Providencia rettgeri = test: Antimicrobial activity against Providencia rettgeri isolate expressing beta-lactamase OXA-48 and TEM-101 by Etest method in presence of beta-lactamase inhibitor clavulanic acid; method in brief: as §2
Escherichia coli [10] = test: Antimicrobial activity against Escherichia coli isolate J53 harboring pEnc1 containing beta-lactamase OXA-48 located within transposon Tn1999 by Etest method in presence of beta-lactamase inhibitor clavulanic acid; method in brief: as §1
Enterobacter cloacae [11] = test: Antimicrobial activity against Enterobacter cloacae isolate 2 expressing beta-lactamase OXA-48 and SHV-5 by Etest method in presence of beta-lactamase inhibitor clavulanic acid; method in brief: as §2
Escherichia coli [12] = test: Antimicrobial activity against Escherichia coli isolate J53 harboring pEnc2 containing beta-lactamase OXA-48 located within transposon Tn1999 by Etest method in presence of beta-lactamase inhibitor clavulanic acid; method in brief: as §1
Escherichia coli [13] = test: Antimicrobial activity against Escherichia coli isolate J53 harboring pCF containing beta-lactamase OXA-48 located within transposon Tn1999 by Etest method in presence of beta-lactamase inhibitor clavulanic acid; method in brief: as §1
Escherichia coli [14] = test: Antimicrobial activity against Escherichia coli isolate A expressing beta-lactamase OXA-48 and TEM-150 by Etest method in presence of beta-lactamase inhibitor clavulanic acid; method in brief: as §2
Escherichia coli [15] = test: Antimicrobial activity against Escherichia coli isolate J53 harboring pEcA containing beta-lactamase OXA-48 located within transposon Tn1999.2 by Etest method in presence of beta-lactamase inhibitor clavulanic acid; method in brief: as §1
Escherichia coli [16] = test: Antimicrobial activity against Escherichia coli isolate J53 by Etest method in presence of beta-lactamase inhibitor clavulanic acid
Escherichia coli [17] = test: Antimicrobial activity against Escherichia coli isolate TOP10 by Etest method in presence of beta-lactamase inhibitor clavulanic acid; method in brief: as §3
Klebsiella pneumoniae [18] = test: Antimicrobial activity against Klebsiella pneumoniae isolate KpL expressing beta-lactamase OXA-48 by Etest method
Klebsiella pneumoniae [19] = test: Antimicrobial activity against Klebsiella pneumoniae isolate Kp11978 expressing beta-lactamase OXA-48, SHV-2a and TEM-1 by Etest method
Escherichia coli [20] = test: Antimicrobial activity against Escherichia coli isolate J53 harboring pA-1 containing beta-lactamase OXA-48 located within transposon Tn1999 by Etest method; method in brief: as §1
Klebsiella pneumoniae [21] = test: Antimicrobial activity against Klebsiella pneumoniae isolate Kp3A expressing beta-lactamase OXA-48 by Etest method; method in brief: as §2
Klebsiella pneumoniae [22] = test: Antimicrobial activity against Klebsiella pneumoniae isolate Kp4A expressing beta-lactamase OXA-48 and CTX-M-15 by Etest method
Escherichia coli [23] = test: Antimicrobial activity against Escherichia coli isolate J53 harboring p4A containing beta-lactamase OXA-48 located within transposon Tn1999 by Etest method; method in brief: as §1
Escherichia coli [24] = test: Antimicrobial activity against Escherichia coli isolate J53 harboring p6A containing beta-lactamase OXA-48 located within transposon Tn1999 by Etest method; method in brief: as §1
Klebsiella pneumoniae [25] = test: Antimicrobial activity against Klebsiella pneumoniae isolate Kp7A expressing beta-lactamase OXA-48 by Etest method; method in brief: as §2
Escherichia coli [26] = test: Antimicrobial activity against Escherichia coli isolate J53 harboring p7A containing beta-lactamase OXA-48 located within transposon Tn1999 by Etest method; method in brief: as §1
Klebsiella pneumoniae [27] = test: Antimicrobial activity against Klebsiella pneumoniae isolate KpI-2 expressing beta-lactamase OXA-48 and CTX-M-15 by Etest method
Escherichia coli [28] = test: Antimicrobial activity against Escherichia coli isolate J53 harboring pI-1 containing beta-lactamase OXA-48 located within transposon Tn1999.2 by Etest method; method in brief: as §1
Escherichia coli [29] = test: Antimicrobial activity against Escherichia coli isolate J53 harboring pI-2 containing beta-lactamase OXA-48 located within transposon Tn1999.2 by Etest method; method in brief: as §1
Klebsiella pneumoniae [30] = test: Antimicrobial activity against Klebsiella pneumoniae isolate KpE expressing beta-lactamase OXA-48 and CTX-M-15 by Etest method
Klebsiella pneumoniae [31] = test: Antimicrobial activity against Klebsiella pneumoniae isolate KpBEL expressing beta-lactamase OXA-48 by Etest method; method in brief: as §2
Escherichia coli [32] = test: Antimicrobial activity against Escherichia coli isolate J53 harboring pL containing beta-lactamase OXA-48 located within transposon Tn1999.2 by Etest method; method in brief: as §1
Escherichia coli [33] = test: Antimicrobial activity against Escherichia coli isolate J53 harboring pEnc1 containing beta-lactamase OXA-48 located within transposon Tn1999 by Etest method; method in brief: as §1
Enterobacter cloacae [34] = test: Antimicrobial activity against Enterobacter cloacae isolate 2 expressing beta-lactamase OXA-48 and SHV-5 by Etest method
Escherichia coli [35] = test: Antimicrobial activity against Escherichia coli isolate J53 harboring pEnc2 containing beta-lactamase OXA-48 located within transposon Tn1999 by Etest method; method in brief: as §1
Escherichia coli [36] = test: Antimicrobial activity against Escherichia coli isolate J53 harboring pEcA containing beta-lactamase OXA-48 located within transposon Tn1999.2 by Etest method; method in brief: as §1
Escherichia coli [37] = test: Antimicrobial activity against Escherichia coli isolate J53 by Etest method; method in brief: as §1
Klebsiella pneumoniae [38] = test: Antimicrobial activity against Klebsiella pneumoniae isolate Kp11978 expressing beta-lactamase OXA-48, SHV-2a and TEM-1 by Etest method in presence of beta-lactamase inhibitor clavulanic acid; method in brief: as §2

Measured: MIC

CC1(C)S[C@@H]2[C@H](NC(=O)[C@H](N)c3ccc(O)cc3)C(=O)N2[C@H]1C(=O)O [AMOXICILLIN]
4 µg/mL: Escherichia coli [16] | Escherichia coli [17] | Escherichia coli [37]
> 256 µg/mL: Klebsiella pneumoniae [8] | Escherichia coli [9] | Providencia rettgeri | Escherichia coli [14] | Escherichia coli [15] | Klebsiella pneumoniae [18] | Klebsiella pneumoniae [31] | Escherichia coli [32] | Escherichia coli [36]
> 512 µg/mL: all other assays above

CC1(C)S[C@@H]2[C@H](NC(=O)[C@H](C(=O)O)c3ccsc3)C(=O)N2[C@H]1C(=O)O [TICARCILLIN]
4 µg/mL: Escherichia coli [17]
> 256 µg/mL: Klebsiella pneumoniae [8] | Escherichia coli [9] | Providencia rettgeri | Escherichia coli [14] | Escherichia coli [15] | Klebsiella pneumoniae [18] | Klebsiella pneumoniae [31] | Escherichia coli [32] | Escherichia coli [36]
2 µg/mL: Escherichia coli [16] | Escherichia coli [37]
> 512 µg/mL: all other assays above
